Screening data: PubChem BioAssay, several laboratories
STEP block: inhibitors of human striatal-enriched phosphatase STEP; P54829; recombinant STEP, OMFP fluorogenic substrate, fluorescence; inhibition, % at 20 µM; actives 0.25% (n = 360,000); AID 588621;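 active means inhibition at 20 µM, scaled per plate between control wells, above about 37%, limit read from the data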;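 further: 0% = DMSO with enzyme and substrate and 100% = substrate only without enzyme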
Target sequence (P54829 whole entry, looked up): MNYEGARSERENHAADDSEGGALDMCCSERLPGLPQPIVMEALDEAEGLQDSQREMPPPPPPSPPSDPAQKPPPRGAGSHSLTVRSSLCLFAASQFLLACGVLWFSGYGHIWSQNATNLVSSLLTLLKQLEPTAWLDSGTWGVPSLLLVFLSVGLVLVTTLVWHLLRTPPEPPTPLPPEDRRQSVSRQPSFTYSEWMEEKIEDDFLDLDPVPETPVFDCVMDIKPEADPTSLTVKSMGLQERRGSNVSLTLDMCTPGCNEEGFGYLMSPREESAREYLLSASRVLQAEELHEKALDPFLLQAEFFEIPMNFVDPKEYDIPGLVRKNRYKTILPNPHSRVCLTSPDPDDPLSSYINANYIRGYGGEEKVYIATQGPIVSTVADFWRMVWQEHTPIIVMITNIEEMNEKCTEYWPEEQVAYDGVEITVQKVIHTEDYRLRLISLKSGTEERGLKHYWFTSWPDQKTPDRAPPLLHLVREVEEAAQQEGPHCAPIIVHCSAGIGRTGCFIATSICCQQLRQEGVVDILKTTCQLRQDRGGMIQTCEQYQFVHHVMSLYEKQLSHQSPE
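material = STEP tyrosine phosphatase | reagent = fluorogenic phosphatase substrate OMFP at 25 µM final | doses = single compound dose of 20 µM, 1% DMSO final | schedule = 20 min reaction, room temperature, in the dark | measured by = fluorescence, 480/540 nm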
DNMT1 block: inhibitors of human DNMT1. DNMT1 molecular beacon, Hinp1I cleavage, fluorescence. P26358. actives 0.83% (n = 360,000). inhibition (reported as % activation of signal), % at 10 µM; in the data active means inhibition above about 50%
LMPTP inh: LMPTP (human) inhibition; recombinant LMPTP-A, OMFP fluorogenic substrate, fluorescence intensity; inhibition, % at 20 µM; actives 0.22% (n = 360,000); AID 651560;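 active means compounds that cut the enzyme signal by at least half of the control window in the single-dose screen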;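 further: plate controls were DMSO wells with enzyme plus substrate for no effect and substrate without enzyme for full effect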
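Assay system: LMPTP-A enzyme. Input: 0.625 nM LMPTP-A final. Probe or stimulus: 400 µM OMFP. Compound dosing: single 20 µM dose. Schedule: 50 min dark incubation at room temperature. Detection: fluorescence intensity of OMFP turnover product. Read-out: percent inhibition versus substrate-only and uninhibited controls. Benchmarks: no-enzyme low control, uninhibited high control.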
SUMO1-SIM PPI: SUMO1-SIM interaction modulation. P63165. SUMO1 binding to a labelled peptide, TR-FRET, 1 h. inhibition, % at 20 µM. actives 0.33% (n = 360,000); in the data active means inhibition above about 37%
Target sequence (P63165 whole entry, looked up): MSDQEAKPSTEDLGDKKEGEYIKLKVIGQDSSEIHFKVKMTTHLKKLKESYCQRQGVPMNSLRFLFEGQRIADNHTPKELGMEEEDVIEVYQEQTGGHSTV
Scp-1 inhibitor: inhibitors of human Scp-1 phosphatase; Q9GZU7; Recombinant Scp1, phosphopeptide, malachite green phosphate absorbance; inhibition, % at 20 µM; actives 0.88% (n = 340,000); AID 493091;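 active means inhibition above about 50% at 20 µM, limit read from the data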;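 further: plate controls were DMSO wells with enzyme for no effect and wells lacking enzyme for full effect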
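Times: enzyme reaction 45 min at room temperature, colour 5 min, stabilisation 30 min. Material: SCP-1 catalytic fragment, aa 76-261. Medium: Acidic Tris acetate buffer with magnesium and detergent. Signal: colorimetric free-phosphate detection, absorbance 630 nm. Read-out basis: % inhibition of SCP-1 phosphate liberation. Reagent: Phosphorylated 17-residue peptide substrate.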
Casp6 inh: caspase-6 (human) enzyme inhibition; actives 0.53% (n = 350,000); inhibition, % at 12.5 µM; purified caspase-6, Z-VEID-R110 cleavage fluorescence; AID 686996; P55212;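 active means mean inhibition across replicates at least about 35%, with every replicate also reaching that limit, limit read from the data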;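 further: 0% = median of neutral control wells and 100% = no fluorescence left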
* hit, by the source's call; · = no result given. Sampled rows, rich in hits. Any-hit rate of the full collection: about 1.7%.

SMILES | STEP block | DNMT1 block | LMPTP inh | SUMO1-SIM PPI | Scp-1 inhibitor | Casp6 inh
CCS(=O)(=O)Nc1ccc2c(c1)C(=O)N(C)[C@H]1CC[C@H](CC(=O)NCCCN3CCOCC3)O[C@H]1CO2 | · | · | · | · | · | 39*
Cc1ccccc1CSCC(=O)NCCSc1ccccn1 | 2 | -1 | -1 | 49* | -9 | -2
Cc1ccnc(NC(c2cccnc2)c2ccc3cccnc3c2O)c1 (stereo unspecified) | 9 | -2 | 54* | -12 | -13 | -1
CC(C)(C)c1ccc(OC(=O)N2CCOCC2)cc1 | 0 | 2 | -2 | -3 | 20 | 0
Cc1ccc(Sc2cc(C(=O)NCCN(C)C)c3ccccc3n2)cc1 | 1 | 1 | 0 | -16 | -7 | -5
O=C1c2ccccc2C(=O)c2c([N+](=O)[O-])ccc(O)c21 | 32 | 48 | 8 | 3 | 67* | 38*
CCOC(=O)CCC(=O)O[C@H]1[C@H](O[C@@H]2[C@@H](C)[C@H](O[C@H]3C[C@@](C)(OC)[C@@H](O)[C@H](C)O3)[C@@H](C)C(=O)O[C@H](CC)[C@@](C)(O)[C@H](O)[C@@H](C)C(=O)[C@H](C)C[C@@]2(C)O)O[C@H](C)C[C@@H]1N(C)C | 0 | -1 | -1 | -7 | -3 | ·
Cc1cc2cc(CN(CC3CCCO3)C(=S)Nc3ccccc3)c(=O)[nH]c2cc1C (stereo unspecified) | 0 | -4 | 0 | -2 | -1 | -1
CCOc1ccc(N2C(=O)Nc3ccc(Br)cc3C2(O)C(=O)NCCCN(C)C)cc1 (stereo unspecified) | 2 | 2 | -6 | -2 | -9 | -6
O=C(N/N=C/c1ccoc1)c1ccccc1O | 5 | 34 | 6 | 8 | 37 | 50*
O=c1[nH]c2ccccc2c2nc(-c3cccc(S(=O)(=O)N4CCCC4)c3)nn12 | 9 | -2 | 7 | 42* | 8 | 4
Cc1cc(C(=O)N/N=C/c2ccc(-c3cccc([N+](=O)[O-])c3)o2)n[nH]1 | -2 | 13 | 1 | -16 | -8 | 3
COc1ccc(/C=C2\SC(=S)N(CCC(=O)Nc3ccc(C(=O)O)cc3)C2=O)cc1OC | 85* | 31 | 44 | 14 | 95* | ·
Cc1oc2c(C)c3oc(=O)c(CCC(=O)O)c(C)c3cc2c1-c1ccccc1 | 2 | 3 | 4 | 38* | 18 | -1
Cc1cc(=O)c2c(o1)C(=O)c1occc1C2=O | 3 | 43 | 2 | 16 | -5 | 92*
CO[C@H]1CN(C)C(=O)c2cc(NC(=O)Nc3ccccc3)ccc2OC[C@@H](C)N(C(=O)CN(C)C)C[C@@H]1C | · | · | · | · | · | -4
Cc1ccc(C(=O)ONc2ccc(N=NC(=O)c3ccccc3O)cc2)cc1 | 77* | 30 | 78* | -1 | 110* | ·
COc1ccc(OC)c(-c2csc(NC(=O)Cn3[nH]c(=O)c4ccccc4c3=O)n2)c1 | 4 | -6 | 0 | 64* | -1 | -4
CC1(C)N([O-])c2cc([N+](=O)[O-])ccc2[N+]1=O | · | · | · | · | 28 | 38*
S=C(c1ccc(-c2ccc(Br)cc2)o1)N1CCCCC1 | 2 | 0 | 1 | -3 | -7 | 54*
CN(C)C(=S)c1ccc(N(C)C)cc1 | 15 | -3 | 0 | 1 | -13 | 3
O=C(O)c1cccc(N/N=C/c2ccc(OC(F)(F)F)cc2)c1 | 5 | 1 | 1 | -3 | 1 | 5
COc1ccc(/C=N/NC(=O)c2ccccc2O)cc1CN1CCOCC1 | 0 | 1 | 0 | -6 | -13 | 42*
O=C(c1cc(-c2ccco2)nc2ccccc12)N1CCN(Cc2ccccc2)CC1 | 3 | -3 | 1 | -2 | -6 | 9
Cc1cccn2c(=O)c(C=C(C#N)C#N)c(N3CCN(c4ccccc4)CC3)nc12 | 5 | -1 | 3 | -9 | -6 | 0
SMILES | STEP block | DNMT1 block | LMPTP inh | SUMO1-SIM PPI | Scp-1 inhibitor | Casp6 inh
Cc1ccccc1Nc1nn2c(=O)c3ccccc3nc2s1 | 2 | -5 | 1 | 22 | -20 | ·
COc1ccc(/C=N/Nc2ccc(C(=O)O)cc2)c(OC)c1OC | 3 | 0 | 0 | -12 | -2 | -1
CC(=O)N1CCN(c2ccc(N)cc2)CC1 | -1 | -6 | 2 | -5 | -9 | 36*
CO[C@H]1CN(C)C(=O)c2cc(NC(C)=O)ccc2OC[C@@H](C)N(S(=O)(=O)c2cn(C)cn2)C[C@@H]1C | · | · | · | · | · | 0
Nc1[nH]c(C(=O)c2ccccc2)c(-c2ccc(Cl)cc2)c1C(=O)c1c[nH]c2ccc(Br)cc12 | · | · | · | · | · | 3
O=C(O)c1ccc(N/N=C/c2ccc(OC(=O)c3cccc(Cl)c3)cc2)cc1 | 1 | 7 | 10 | 61* | 40 | 0
Cc1ccccc1NC(=O)NC1(C(=O)N2CCOCC2)CCCCC1 | 5 | 0 | -2 | 1 | -5 | 1
CC(=O)Nc1ccc(NC(=O)C2Cc3c(-c4ccc5c(c4)OCO5)ccnc3O2)cc1 (stereo unspecified) | 0 | -1 | 1 | 8 | · | 0
COC(=O)CCC(=O)N1CCCC(N2CCN(c3ccc(OC)cc3)CC2)C1 (stereo unspecified) | 0 | -6 | 36 | 1 | -2 | 1
O=C(COC(=O)Cc1ccccc1[N+](=O)[O-])Nc1nnc(-c2ccccc2)o1 | -3 | 10 | 1 | 3 | -3 | 34
O=C(N/N=C/C=C/c1ccco1)c1ccccc1Cl | 1 | 18 | 1 | 5 | 10 | 49*
Cn1c(C(=O)N2CCCC(Nc3ccc(F)cc3)C2)cc2ccccc21 (stereo unspecified) | 1 | 2 | 1 | 3 | 7 | 41*
Cc1cc(C)nc(N2CCN(S(=O)(=O)c3ccc(F)cc3)CC2)n1 | -3 | 1 | -4 | 3 | -7 | 38*
Nc1c(C(=O)N/N=C/c2cccnc2)oc2nc(-c3ccco3)cc(-c3ccco3)c12 | -1 | -7 | 45 | 25 | 44 | 89*
CCOC(=O)c1ccccc1NC(=O)COC(=O)C1CCN(S(=O)(=O)c2ccccc2C(=O)OC)CC1 | 1 | 0 | 4 | 8 | -10 | 60*
C/C(=N\Nc1ccc(Cl)cc1)c1ccccn1 | 0 | -3 | 1 | -4 | 3 | ·
CN1N=C(C(C)(C)C)CSC1=Nc1ccccc1 | 7 | 0 | 1 | -2 | -7 | 37*
COc1ccc(OC)c(/C=C2\NC(=O)NC2=O)c1 | -3 | 2 | -2 | -14 | -10 | 1
